Source: PubChem (several laboratories)
KCNQ1 inh: blocks the human KCNQ1 potassium channel; P51787; CHO-K1 KCNQ1, FluxOR thallium flux fluorescence; hits give high values; B-score at 10 µM; 1.3% of 310,000 active;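 active = compounds whose thallium flux B-score, printed positive for inhibition, exceeds three library SD while starting fluorescence stays within three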;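 also: channel opened by potassium depolarization with thallium stimulus after 20 min compound exposure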
Target sequence (P51787 whole entry, looked up): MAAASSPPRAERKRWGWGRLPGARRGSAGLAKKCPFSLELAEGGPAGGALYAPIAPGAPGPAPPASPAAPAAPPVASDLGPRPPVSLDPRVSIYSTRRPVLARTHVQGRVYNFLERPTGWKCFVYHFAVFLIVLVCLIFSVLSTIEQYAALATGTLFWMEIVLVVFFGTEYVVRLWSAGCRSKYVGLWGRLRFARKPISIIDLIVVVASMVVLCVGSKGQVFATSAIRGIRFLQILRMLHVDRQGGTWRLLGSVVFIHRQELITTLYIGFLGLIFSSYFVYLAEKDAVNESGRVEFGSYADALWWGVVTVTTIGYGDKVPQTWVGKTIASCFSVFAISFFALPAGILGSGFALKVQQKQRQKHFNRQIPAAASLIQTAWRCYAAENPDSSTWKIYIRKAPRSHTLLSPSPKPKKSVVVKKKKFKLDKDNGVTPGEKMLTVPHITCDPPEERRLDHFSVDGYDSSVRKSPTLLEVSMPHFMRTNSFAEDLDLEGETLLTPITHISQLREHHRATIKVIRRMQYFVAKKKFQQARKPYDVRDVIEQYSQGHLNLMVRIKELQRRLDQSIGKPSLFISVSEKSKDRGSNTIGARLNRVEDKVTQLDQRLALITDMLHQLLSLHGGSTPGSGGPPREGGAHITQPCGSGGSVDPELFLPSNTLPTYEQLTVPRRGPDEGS
KCNK3 inh: human KCNK3 channel inhibition, primary screen | CHO-KCNK3 thallium flux, FluxOR fluorescence; hits give low values | B-score at 10 µM | 0.84% of 340,000 active | AID 602410;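 active = B-score under library mean minus 4 SD, starting fluorescence ratio at most library mean plus 5 SD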;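 also: more negative B-score means stronger inhibition of thallium flux through KCNK3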
KCC2 mod: modulators of human KCC2 chloride dependent transport. Q9H2X9. KCC2 cells, thallium flux FluoZin-2 fluorescence. B-score of Tl+ flux slope (higher = more flux/activation; lower = inhibition) at 10 µM. 2.2% of 190,000 active. AID 1456;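 active = thallium flux slope and its plate-corrected score both differing from the plate sample mean at a set confidence after two filtering rounds, in either direction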;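 also: slope of fluorescence scaled to starting intensity during 10 to 20 s after thallium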
hERG rescue: hERG (human) protection from proarrhythmic block; Q12809; CHO-hERG, FluxOR thallium flux, dofetilide IC70 present; activation (rescue from dofetilide block), less the hit threshold, % at 10 µM; 0.51% of 310,000 active; AID 1511;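 active = activation above the mean of controls blocked by dofetilide plus 5 SD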;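 also: thallium influx through hERG after potassium depolarization seen as dye fluorescence rise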
KCNK9 inh: human KCNK9 channel inhibition; B-score at 10 µM; HEK293 KCNK9, FluxOR thallium flux fluorescence; hits give low values; AID 488922; 1.2% of 310,000 active;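 active = ratio B-score over 3 SD below the library mean, with starting fluorescence within 5 SD of its mean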;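 also: negative B-score means less thallium flux so channel inhibition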
KCNQ1 pot: potentiators or activators of human KCNQ1 potassium channel; P51787; CHO-K1 KCNQ1, thallium flux FluxOR fluorescence; hits give high values; B-score at 10 µM; 0.35% of 310,000 active; AID 2648;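 active = fluorescence ratio B-score, a plate-corrected score, at least three library SD, with initial intensity B-score within 5 SD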
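assay system = KCNQ1-transfected CHO-K1 cells | medium = assay buffer with matched DMSO | probe or stimulus = depolarizing K+/Tl+ stimulus, K2SO4 and Tl2SO4 each 12.5 mM in 5x stock | dosing = single dose | incubation = dye 90 min, compound 20 min, room temperature | detection = kinetic FluxOR fluorescence, 10 s baseline plus 110 s post-stimulus | evaluation = ratio B score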
KCNK9 block conf: confirmation of human KCNK9 potassium channel inhibitors | HEK293 KCNK9 cells, FluxOR thallium flux fluorescence | inhibition, % at 10 µM | 43% of 4,900 active | AID 492992 | shares compounds with KCNK9 inh;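 active = thallium signal inhibited by more than 5 SD of the compound-free buffer control wells, on both duplicate plates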;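 also: 0% = assay buffer control wells without compound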
Kir2-1 spec: tests whether KCNK9 modulators also affect mouse Kir2.1; shares compounds with KCNK9 inh; Kir2.1 cells, FluxOR thallium flux fluorescence; inhibition, % at 10 µM; 4% of 4,900 active;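 active = thallium signal drop more than 5 SD beyond the mean of the no-compound control wells, seen in both duplicate plates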;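 also: signal is fluorescence rise after thallium addition divided by baseline fluorescence; plate controls were assay buffer only for no effect and full block by chlorpromazine control for full effect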
KCNK9 uninduced: second counter-screen for KCNK9 modulators: effect in non-induced cells. inhibition, % at 10 µM. AID 492997. 40% of 4,900 active. non-induced KCNK9-HEK293, FluxOR thallium flux. shares compounds with KCNK9 inh;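 active = thallium signal drop beyond 5 SD of the untreated control mean, on both duplicate plates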;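 also: plate controls were buffer only IC0 wells for no effect and SID17386958 at its maximal inhibitory level for full effect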
Numbers without * were called inactive; i = inactive; . = no result shown. Hits are enriched below; roughly 4.1% of the tested compounds scored in any of these assays.

SMILES	KCNQ1 inh	KCNK3 inh	KCC2 mod	hERG rescue	KCNK9 inh	KCNQ1 pot	KCNK9 block conf	Kir2-1 spec	KCNK9 uninduced
COc1ccc(NC(=O)CN2CCN(c3ccc(C)cc3C)CC2)cc1	i	i	.	-1	i	i	i	i	i
CC(C)(C)NC(=O)COC(=O)c1ccc(Cl)nc1	i	i	0.63	-1	i	i	.	.	.
O=c1[nH]c(NNC(=S)NCc2ccccc2)nc2c1C1(CCCCC1)Cc1ccccc1-2	i	i	-0.54	-6	i	i	36%*	i	i
O=C(N/N=C\c1ccccc1OCc1ccccc1)c1ccco1	i	i	-1.5	-10	i	i	.	.	.
O=C(Nc1nc(-c2ccccc2)nc2ccccc12)c1ccc(F)cc1	i	i	-1.3	-12	-8.4*	i	30%*	i	i
CN(C)c1ccc(C=NNC(=S)Nc2ccc(F)cc2)cc1	.	i	.	.	.	.	.	.	.
O=C(NNC(=O)c1ccccc1F)c1ccc(S(=O)(=O)N2CCCCC2)cc1	.	i	.	.	.	.	.	.	.
Cc1ccc(C(c2sc3nc(C)nn3c2O)N2CCN(C(=O)c3ccco3)CC2)cc1 (stereo not drawn)	i	i	1.9	-9	i	i	.	.	.
COc1cc(/C=C2\CCC(C)C3=C(c4cc(OC)c(OC)c(OC)c4)C(C#N)=C(N)OC32)cc(OC)c1OC (stereo not drawn)	.	i	.	.	.	.	.	.	.
CCc1nc(N2CCC(C)CC2)c2oc3ccccc3c2n1	i	i	-0.43	-11	-14*	i	46%*	i	36%*
O=C(NCc1cc(Br)cc(Br)c1OC(=O)c1ccccc1[N+](=O)[O-])c1ccccc1	i	i	0.63	-13	-9.9*	i	62%*	i	34%*
COC(=O)Cn1cnc(C(=O)Nc2ccc(C)c(C)c2)n1	.	i	.	.	.	.	.	.	.
Cc1cc(C)cc(NC2=CC(=O)CC(c3ccco3)C2)c1 (stereo not drawn)	i	i	0.33	-6	-12*	i	37%*	i	24%*
Cc1nnsc1C(=O)N1CCCC(N2CCN(c3cccc(C(F)(F)F)c3)CC2)C1 (stereo not drawn)	i	i	.	-9	i	i	.	.	.
O=C(COC(=O)c1cccc(S(=O)(=O)N2CCOCC2)c1)NCCc1ccccc1	i	i	.	-8	i	i	.	.	.
CCOC(=O)c1c(NC(=S)Nc2ccc(OC)cc2)sc2c1CCC2	i	i	-1.3	-17	i	i	.	.	.
COc1cc(C)c(C(=O)Oc2cc(C)c(C(=O)O)c(O)c2C)c(OC)c1C	i	i	-2.1	-9	i	i	i	i	i
O=C(CSc1nnc(-c2ccco2)n1Cc1ccccc1)NCc1ccccc1	i	i	-0.07	-6	i	i	.	.	.
CC1Cc2ccccc2N1C(=O)COC(=O)c1ccc([N+](=O)[O-])o1 (stereo not drawn)	.	i	.	.	.	.	.	.	.
CCc1nnc(NC(=O)C2Cc3ccccc3CN2S(=O)(=O)c2c(C)c(C)cc(C)c2C)s1 (stereo not drawn)	i	i	0.0076	-7	-13*	i	i	i	32%*
CC(C)(c1ccccc1)c1ccc(OCc2ccc(C(=O)O)o2)cc1	.	i	.	.	.	.	.	.	.
COc1ccc(Nc2oc(COc3ccc(OC)cc3)nc2C#N)cc1	i	i	0.41	-8	i	i	.	.	.
Cc1oc(-c2cccc(Cl)c2)nc1CN1CCCC(C(=O)NCc2ccco2)C1 (stereo not drawn)	i	i	.	-17	i	i	.	.	.
CC(C)c1ccc(C(=O)COC(=O)C(O)c2ccccc2)cc1 (stereo not drawn)	.	i	.	.	.	.	.	.	.
Cc1ccc(C(=O)Nc2cc([N+](=O)[O-])ccc2C)cc1	i	i	-0.24	-9	i	i	.	.	.
